Bioassay records (PubChem BioAssay)
14-3-3 Bad PPI = disrupts binding of bovine 14-3-3 zeta to phospho-Bad peptide; TR-FRET 14-3-3zeta/Dy647-pBad peptide displacement, 1 h; inhibition, % at 21.7 µM; 0.71% of 220,000 active;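 active = inhibition above about 70%, limit read from the data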;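 note: 0% = full 14-3-3 plus peptide FRET controls and 100% = background without 14-3-3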
eIF4E 4G PPI = blocks eIF4E binding to eIF4G | P63073+Q04637 | TR-FRET eIF4E-eIF4GI(517-606) binding, 2 h | inhibition, % at 21.7 µM | 0.37% of 220,000 active;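 note: 0% = full FRET control wells and 100% = background wells lacking eIF4GI fragment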
WT yeast gro inh = growth inhibition of WT yeast, mitochondrial fusion screen; 2.1% of 190,000 active; inhibition, % at 10 µM; mitochondrial fusion phenotypic screen, WT strain; in the data active = inhibition above about 58%; tested in S. cerevisiae
EBV gp42 block = EBV gp42 inhibition; Q1HVG2; Fluorescence polarization binding assay, mP read-out; inhibition, % (tested at 21.74 µM); 0.42% of 220,000 active; in the data active = inhibition above about 50%
Target sequence (Q1HVG2 whole entry, looked up): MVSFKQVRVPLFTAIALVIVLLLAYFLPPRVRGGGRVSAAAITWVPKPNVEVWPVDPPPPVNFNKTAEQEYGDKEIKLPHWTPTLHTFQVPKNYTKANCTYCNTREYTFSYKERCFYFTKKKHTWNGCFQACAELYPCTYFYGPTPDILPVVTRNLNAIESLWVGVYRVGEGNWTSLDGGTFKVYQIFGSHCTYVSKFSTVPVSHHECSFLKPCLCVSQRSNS
RBBP9 inhibitor = human RBBP9 hydrolase inhibition; recombinant RBBP9, FP-Rh probe fluorescence polarization; O75884; inhibition, % at 7.94 µM; 0.2% of 220,000 active;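 active = inhibition above the campaign mean of all tested compounds plus 3 SD, cut at about 14% in these data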;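 note: plate controls were DMSO wells with RBBP9 for no effect and wells lacking RBBP9 protein for full effect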
Target sequence (O75884 whole entry, looked up): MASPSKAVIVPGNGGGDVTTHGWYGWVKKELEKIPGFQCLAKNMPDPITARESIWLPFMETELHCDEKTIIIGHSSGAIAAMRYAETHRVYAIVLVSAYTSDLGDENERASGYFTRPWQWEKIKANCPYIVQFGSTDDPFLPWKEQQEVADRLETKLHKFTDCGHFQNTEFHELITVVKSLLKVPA
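System: RBBP9 protein / Buffer or medium: Tris/NaCl buffer pH 8.0 with 0.1% Pluronic / Probe or stimulus: Serine-hydrolase probe FP-Rh, 375 nM pre-mixing / Dosing: 7.94 µM single dose, 0.794% DMSO / Times: enzyme-compound preincubation 30 min, then probe labeling 45 min, 25 °C / Technique: fluorescence polarization (mP), excitation 525 nm, emission 598 nm / Replication: singlicate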
p47phox inh = blocks human p47phox regulatory protein of NADPH oxidases; P14598; p47phox/p22phox peptide binding, fluorescence polarization, 2 h; inhibition, % at 24.7 µM; 0.53% of 220,000 active; AID 1274;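 note: 0% = p47phox with labelled peptide and 100% = labelled peptide alone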
* hit, by the source's call; . = no result shown; + = active, no number; [ ] = dose if it differs, or a comment. Only some compounds are listed: those with a hit (about 3.7% of all), similar ones and a draw of the others.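 Rule for the calls, unless noted: active = inhibition above about 30% (limit read from the data); inactive = the rest.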

SMILES | 14-3-3 Bad PPI | eIF4E 4G PPI | WT yeast gro inh | EBV gp42 block | RBBP9 inhibitor | p47phox inh
Cc1ccc(C)c(NC(=O)c2ccccc2NS(=O)(=O)c2cc([N+](=O)[O-])ccc2C)c1 | 13 | -1 | 80* | 2 | -7 | 0
CC1CCC/C(=C\Nc2ccc(O)cc2)C1=O (configuration not stated) | -12 | 13 | -35 | -22 | 14* | 14
COc1ccc(OC)c(NC(=O)C(=S)NC2CCCCC2)c1 | -13 | 0 | 74* | 4 | -10 | -3
COc1ccccc1NC1=C(Cl)C(=O)N(C2CCCCC2)C1=O | -20 | -4 | 70* | -2 | -10 | -13
COc1ccc(C(CCNCc2ccccc2)c2ccc(F)cc2)cc1 (configuration not stated) | -2 | 5 | 60* | -27 | -3 | -11
Cc1nc(N2CCCCC2)c2c(C)c(C(=O)Nc3cccc(C(F)(F)F)c3)sc2n1 | 66 | 0 | 70* | 16 | -3 | 8
Cc1cc(N2CCN(C)CC2)nc2ccc(NC(=S)N3CCN(c4ccc(Cl)cc4)CC3)cc12 | 18 | 5 | 97* | -7 | -6 | -9
COc1ccccc1/C=[N+](\[O-])C1SC(=S)N(C)C1(C)C (configuration not stated) | -1 | 1 | . | -4 | -5 | -3
Cc1c(N2C(=O)/C(=C\c3ccccc3O)SC2=S)c(=O)n(-c2ccccc2)n1C | -1 | -1 | . | -13 | -15 | 7
Cc1ccc(C)c(NC(=O)CSc2nnc(-c3ccncc3)n2N)c1 | -8 | -27 | -6 | 2 | -12 | 34*
O=C(c1ccco1)N1CCN(C(c2ccc(Cl)cc2)c2nnnn2CC2CCCO2)CC1 (configuration not stated) | 81* | -3 | 12 | -11 | 4 | -10
CCCCCCCC[n+]1cccc(C(=O)N(CC)CC)c1 | 8 | 0 | 8 | -8 | -8 | 0
O=C(c1ccco1)N1CCN(C(c2ccc(F)cc2)c2nnnn2Cc2cccs2)CC1 (configuration not stated) | 90* | 7 | -4 | -5 | -14 | -11
Cc1c(S(=O)(=O)c2ccccn2)c(N)n(Cc2cccc(Cl)c2)c1C | 8 | 73* | . | 9 | 0 | -34
CCC1(CC)NC(=O)N(CC(=O)OCC(=O)Nc2sccc2C#N)C1=O | -3 | 3 | 5 | 2 | 5 | .
O=C(N=Nc1c(O)[nH]c2ccccc12)c1cc(NS(=O)(=O)c2cccs2)cc(NS(=O)(=O)c2cccs2)c1 | 80* | 12 | -2 | 16 | -1 | -57
CN(/N=C/c1ccncc1)C1=NS(=O)(=O)c2ccccc21 | 79* | 0 | 13 | -5 | 1 | -11
CCC(c1nnc(SCC(=O)Nc2nnc(-c3ccccc3)o2)o1)N(C)C (configuration not stated) | -4 | -13 | 1 | -17 | -2 | -44
Cc1cc(SCC(=O)NN)c2cc(Br)ccc2n1 | 5 | 5 | . | -26 | -1 | -7
Cc1ccc(-n2nnnc2SCC(=O)Nc2ncc(Cc3ccccc3Cl)s2)cc1 | 21 | -13 | 9 | -2 | -3 | 22
O=C(O)[C@H]1CCCC[C@H]1C(=O)NCCc1ccccc1 | -9 | -3 | -7 | -12 | 2 | -7
COc1ccc(OC)c(C2C=C(C34CC5CC(CC(C5)C3)C4)NC(=S)N2)c1 (configuration not stated) | 16 | 6 | 76* | 10 | -2 | -31
Fc1ccc(C2CC(c3ccco3)=NN2c2ccccc2)cc1 (configuration not stated) | -10 | -2 | 19 | -12 | -7 | -7
CCn1c(C)c(C(C)=O)cc(C#N)c1=O | -15 | 2 | -12 | -4 | -6 | -8
CCOc1ccc(N=C2NC(=O)S/C2=C\c2ccc(N(C)C)cc2)cc1 | 13 | -1 | -9 | 54* | 1 | -28
SMILES | 14-3-3 Bad PPI | eIF4E 4G PPI | WT yeast gro inh | EBV gp42 block | RBBP9 inhibitor | p47phox inh
COC(=O)c1ccc2c(=O)n(Cc3ccco3)c(SCC(=O)Nc3ccccc3Cl)nc2c1 | 11 | -30 | 1 | -17 | -3 | 46*
O=C(/N=C1\NC(=O)C(F)(C(F)(F)F)S1)NC1CCCCC1 (configuration not stated) | 42 | 44* | -33 | -36 | . | -9
CCOC(=O)c1c(NS(=O)(=O)c2ccc(Br)cc2)sc2c1CCC2 | 0 | -3 | 65* | -6 | 3 | -30
COc1ccc(C2CC(C(F)(F)F)n3ncc(C(=O)NCc4cccnc4)c3N2)cc1OC (configuration not stated) | -10 | -25 | -8 | -4 | 11 | 0
N#C/C(=N\Nc1ccc(Cl)cc1)C(=O)c1ccccc1 | 5 | 62*[fluorescence artefact?] | . | -10 | 1 | -19
COc1ccc(C(=O)Nc2oc(-c3ccccc3)c(-c3ccccc3)c2C#N)cc1 | -7 | 6 | 13 | -11 | -25 | -22
CC(C)CN(C(=O)C(c1ccccc1)c1ccccc1)c1c(N)n(CC(C)C)c(=O)[nH]c1=O | 6 | -1 | 2 | -19 | -3 | 5
COc1cc([N+](=O)[O-])ccc1NC(=O)CN1CCOCC1 | 1 | 2 | 5 | -7 | 0 | 2
CCc1ccc(NC(=S)N(CCCN2CCOCC2)Cc2ccccn2)cc1 | -13 | 0 | -14 | -9 | -10 | -10
O=C(OCCN1C(=O)c2cccc3c(N4CCOCC4)ccc(c23)C1=O)c1ccc(Cl)cc1 | -34 | 22 | 21 | 123* | -7 | -87
CN(C)c1ccnc2sc(C(=O)c3ccc(Br)cc3)c(N)c12 | -1 | 4 | -3 | 73* | 5 | 2
COC(=O)c1ccc(C2c3c(oc4ccc(Cl)cc4c3=O)C(=O)N2CCN2CCOCC2)cc1 (configuration not stated) | 0 | 1 | . | -2 | -9 | 0
CC(C)(C)c1ccc(S(=O)(=O)N2CCN(c3ncccn3)CC2)cc1 | -15 | -1 | 0 | -2 | 4 | -4
O=C(Nc1ccccc1Cl)c1ccc(-n2cccn2)c([N+](=O)[O-])c1 | -9 | 0 | 1 | -6 | 1 | -3
CN1CCN(Cc2ccc(Sc3ccc(Cl)cc3)c([N+](=O)[O-])c2)CC1 | 3 | 3 | 86* | 2 | -10 | -1
COc1ccc(NS(=O)(=O)c2cc(NC(=O)c3cccnc3Cl)ccc2N2CCCC2)cc1 | -1 | -2 | . | -3 | -8 | +
CCCN1C(=O)/C(=C/c2c(NCCCOC(C)C)nc3c(C)cccn3c2=O)SC1=S | -15 | 3 | -5 | -61 | 0 | -44
O=C(COC(=O)c1ccccc1C(=O)c1ccc(Cl)c([N+](=O)[O-])c1)NC1CC1 | -13 | 4 | -11 | -10 | -2 | -10
O=C1/C(=C/c2ccco2)Oc2c1ccc(O)c2CN1CCCCC1 | -9 | 7 | 4 | 51* | -2 | -38
